Data from ChEMBL document CHEMBL4261620, “Design, synthesis, and biological evaluation of 4-chloro-2H-thiochromenes featuring nitrogen-containing side chains as potent antifungal agents” (Bioorg Med Chem Lett, 2018).
Values after ≈ are worked out from the molar mass of the structure shown.

Legend:
Aspergillus fumigatus = experiment: Antifungal activity against Aspergillus fumigatus cgmcc 3.7795 after 2 to 7 days by broth microdilution method; format: functional
How it was run: (§1)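 Broth microdilution in 96-well plates per NCCLS. Compounds and fluconazole reference dissolved in DMSO, serially diluted in growth medium, then inoculum suspension added, final concentrations 128 to 0.25 µg/mL (twofold series). Incubated at 32°C. MIC read visually after 2-7 d.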

Cryptococcus neoformans = experiment: Antifungal activity against Cryptococcus neoformans cgmcc 2.3161 after 2 to 7 days by broth microdilution method; format: functional; how it was run: as §1
Candida tropicalis = experiment: Antifungal activity against Candida tropicalis cgmcc 2.3739 after 2 to 7 days by broth microdilution method; format: functional; how it was run: as §1
Candida albicans [1] = experiment: Antifungal activity against fluconazole-resistant Candida albicans 103 after 2 to 7 days by broth microdilution method; format: functional
How it was run: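 Broth microdilution per NCCLS. Compounds dissolved in DMSO, serially diluted in growth medium, then inoculum suspension added to give final concentrations of 128 to 0.25 µg/mL (twofold steps). Plates incubated at 32°C. MIC read by visual observation after 2-7 d. Fluconazole served as reference drug.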

Candida albicans [2] = experiment: Antifungal activity against fluconazole-sensitive Candida albicans ATCC SC5314 after 2 to 7 days by broth microdilution method; format: functional; how it was run: as §1
Candida albicans [3] = experiment: Antifungal activity against Candida albicans cpcc 400616 after 2 to 7 days by broth microdilution method; format: functional; how it was run: as §1
HT-29 = experiment: Cytotoxicity against human HT-29 cells by MTT assay; format: cell-based
A549 = experiment: Cytotoxicity against human A549 cells by MTT assay; format: cell-based
HepG2 = experiment: Cytotoxicity against human HepG2 cells by MTT assay; format: cell-based
H9c2 = experiment: Cytotoxicity against rat H9c2 cells by MTT assay; format: cell-based

SMILES | MIC (Aspergillus fumigatus) | MIC (Cryptococcus neoformans) | MIC (Candida tropicalis) | MIC (Candida albicans [1]) | MIC (Candida albicans [2]) | MIC (Candida albicans [3]) | IC50 (HT-29) | IC50 (A549) | IC50 (HepG2) | IC50 (H9c2)
O=C1CCSc2ccc(Cl)cc21 | > 128 µg/mL | 32 µg/mL (≈ 161 µM) | 8 µg/mL (≈ 40.3 µM) | 16 µg/mL (≈ 80.5 µM) | 4 µg/mL (≈ 20.1 µM) | 16 µg/mL (≈ 80.5 µM) | – | – | – | –
Fc1ccc2c(c1)C(Cl)=C(Cn1cncn1)CS2 | > 128 µg/mL | 64 µg/mL (≈ 227 µM) | 8 µg/mL (≈ 28.4 µM) | 32 µg/mL (≈ 114 µM) | 4 µg/mL (≈ 14.2 µM) | 16 µg/mL (≈ 56.8 µM) | – | – | – | –
CC(C)N(CC1=C(Cl)c2cc(Br)ccc2SC1)C(C)C | > 128 µg/mL | 0.25 µg/mL (≈ 0.667 µM) | > 128 µg/mL | 0.5 µg/mL (≈ 1.33 µM) | 0.5 µg/mL (≈ 1.33 µM) | 0.5 µg/mL (≈ 1.33 µM) | > 100 µg/mL | 36 µg/mL (≈ 96.2 µM) | > 100 µg/mL | > 100 µg/mL
ClC1=C(CN2CCCC2)CSc2ccc(Br)cc21 | > 128 µg/mL | 8 µg/mL (≈ 23.2 µM) | 128 µg/mL (≈ 371 µM) | 64 µg/mL (≈ 186 µM) | 8 µg/mL (≈ 23.2 µM) | 16 µg/mL (≈ 46.4 µM) | – | – | – | –
COc1cccc2c1C(=O)c1c(O)c3c(c(O)c1C2=O)C[C@@](O)(C(=O)CO)C[C@@H]3O[C@H]1C[C@H](N)[C@H](O)[C@H](C)O1 | – | – | – | – | – | – | 1.44 µg/mL (≈ 2.65 µM) | 1.77 µg/mL (≈ 3.26 µM) | 2.9 µg/mL (≈ 5.34 µM) | 0.29 µg/mL (≈ 0.534 µM)
CCN(CC)CC1=C(Cl)c2cc(Cl)ccc2SC1 | > 128 µg/mL | 1 µg/mL (≈ 3.31 µM) | 2 µg/mL (≈ 6.62 µM) | 8 µg/mL (≈ 26.5 µM) | 0.5 µg/mL (≈ 1.65 µM) | 4 µg/mL (≈ 13.2 µM) | > 100 µg/mL | > 100 µg/mL | > 100 µg/mL | > 100 µg/mL
ClC1=C(Cn2ccnc2)CSc2ccc(Cl)cc21 | 64 µg/mL (≈ 215 µM) | 8 µg/mL (≈ 26.9 µM) | 64 µg/mL (≈ 215 µM) | 64 µg/mL (≈ 215 µM) | 16 µg/mL (≈ 53.8 µM) | 32 µg/mL (≈ 108 µM) | – | – | – | –
CCN(CC)CC1=C(Cl)c2cc(Br)ccc2SC1 | > 128 µg/mL | 4 µg/mL (≈ 11.5 µM) | 64 µg/mL (≈ 185 µM) | 64 µg/mL (≈ 185 µM) | 8 µg/mL (≈ 23.1 µM) | 16 µg/mL (≈ 46.1 µM) | – | – | – | –
CN1CCN(CC2=C(Cl)c3cc(F)ccc3SC2)CC1 | > 128 µg/mL | 1 µg/mL (≈ 3.2 µM) | 32 µg/mL (≈ 102 µM) | 16 µg/mL (≈ 51.1 µM) | 16 µg/mL (≈ 51.1 µM) | 16 µg/mL (≈ 51.1 µM) | – | – | – | –
O=CC1=C(Cl)c2cc(Br)ccc2SC1 | > 128 µg/mL | 32 µg/mL (≈ 111 µM) | 64 µg/mL (≈ 221 µM) | 64 µg/mL (≈ 221 µM) | 16 µg/mL (≈ 55.3 µM) | 32 µg/mL (≈ 111 µM) | 28.8 µg/mL (≈ 99.4 µM) | > 100 µg/mL | 26.6 µg/mL (≈ 91.9 µM) | > 100 µg/mL
O=C1CCSc2ccc(F)cc21 | 64 µg/mL (≈ 351 µM) | 64 µg/mL (≈ 351 µM) | 16 µg/mL (≈ 87.8 µM) | 64 µg/mL (≈ 351 µM) | 8 µg/mL (≈ 43.9 µM) | 32 µg/mL (≈ 176 µM) | – | – | – | –
CN1CCN(CC2=C(Cl)c3cc(Br)ccc3SC2)CC1 | > 128 µg/mL | 8 µg/mL (≈ 21.4 µM) | 16 µg/mL (≈ 42.8 µM) | 64 µg/mL (≈ 171 µM) | 8 µg/mL (≈ 21.4 µM) | 16 µg/mL (≈ 42.8 µM) | – | – | – | –
CC(C)NCC1=C(Cl)c2cc(Cl)ccc2SC1 | 64 µg/mL (≈ 222 µM) | 0.5 µg/mL (≈ 1.73 µM) | 32 µg/mL (≈ 111 µM) | 32 µg/mL (≈ 111 µM) | 16 µg/mL (≈ 55.5 µM) | 32 µg/mL (≈ 111 µM) | – | – | – | –
Fc1ccc2c(c1)C(Cl)=C(CN1CCCCC1)CS2 | > 128 µg/mL | 2 µg/mL (≈ 6.72 µM) | 16 µg/mL (≈ 53.7 µM) | 16 µg/mL (≈ 53.7 µM) | 8 µg/mL (≈ 26.9 µM) | 2 µg/mL (≈ 6.72 µM) | – | – | – | –
O=CC1=C(Cl)c2cc(Cl)ccc2SC1 | > 128 µg/mL | 32 µg/mL (≈ 131 µM) | 32 µg/mL (≈ 131 µM) | 64 µg/mL (≈ 261 µM) | 32 µg/mL (≈ 131 µM) | 64 µg/mL (≈ 261 µM) | 18.4 µg/mL (≈ 75.2 µM) | > 100 µg/mL | 21.5 µg/mL (≈ 87.8 µM) | > 100 µg/mL
CC(C)N(CC1=C(Cl)c2cc(F)ccc2SC1)C(C)C | > 128 µg/mL | 4 µg/mL (≈ 12.7 µM) | 2 µg/mL (≈ 6.37 µM) | 64 µg/mL (≈ 204 µM) | 4 µg/mL (≈ 12.7 µM) | 4 µg/mL (≈ 12.7 µM) | – | – | – | –
ClC1=C(Cn2cncn2)CSc2ccc(Br)cc21 | > 128 µg/mL | 8 µg/mL (≈ 23.3 µM) | > 128 µg/mL | > 128 µg/mL | 64 µg/mL (≈ 187 µM) | > 128 µg/mL | – | – | – | –
Cc1ccc2c(c1)C(Cl)=C(CN1CCN(C)CC1)CS2 | > 128 µg/mL | 32 µg/mL (≈ 104 µM) | 8 µg/mL (≈ 25.9 µM) | 64 µg/mL (≈ 207 µM) | 8 µg/mL (≈ 25.9 µM) | 32 µg/mL (≈ 104 µM) | – | – | – | –
